Assay results reported in ChEMBL document CHEMBL1157664, “Aminopyridinecarboxamide-based inhibitors: Structure-activity relationship” (Bioorg Med Chem, 2010).
The source made the active and inactive calls. No cut-off for these calls is given here.

Assays:
[1] = target: T1, Inhibitor of nuclear factor kappa-B kinase subunit epsilon (Homo sapiens) (UniProt Q14164); test: Inhibition of IKKI
T1 sequence (whole entry): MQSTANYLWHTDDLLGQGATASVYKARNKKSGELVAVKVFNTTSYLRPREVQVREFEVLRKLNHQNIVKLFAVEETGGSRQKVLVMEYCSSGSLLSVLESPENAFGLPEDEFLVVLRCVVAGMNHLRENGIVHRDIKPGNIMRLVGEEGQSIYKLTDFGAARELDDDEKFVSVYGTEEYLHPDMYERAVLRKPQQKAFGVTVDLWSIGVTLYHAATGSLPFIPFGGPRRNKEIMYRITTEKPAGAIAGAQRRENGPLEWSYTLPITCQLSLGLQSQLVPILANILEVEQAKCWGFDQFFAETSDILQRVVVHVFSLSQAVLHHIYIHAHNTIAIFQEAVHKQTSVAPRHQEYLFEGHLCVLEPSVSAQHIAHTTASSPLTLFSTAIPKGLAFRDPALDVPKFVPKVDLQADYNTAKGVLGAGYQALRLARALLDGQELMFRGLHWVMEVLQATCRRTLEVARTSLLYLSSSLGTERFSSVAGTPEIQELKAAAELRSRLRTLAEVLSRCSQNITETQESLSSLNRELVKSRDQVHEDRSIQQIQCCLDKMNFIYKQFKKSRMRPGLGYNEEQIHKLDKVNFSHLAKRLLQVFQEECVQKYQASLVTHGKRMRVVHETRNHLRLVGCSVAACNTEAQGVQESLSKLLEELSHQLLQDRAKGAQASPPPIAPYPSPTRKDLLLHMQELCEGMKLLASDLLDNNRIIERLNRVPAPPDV

[2] = target: T2, Inhibitor of nuclear factor kappa-B kinase subunit alpha (Homo sapiens, UniProt O15111); test: Inhibition of IKK1
T2 sequence (O15111 whole entry): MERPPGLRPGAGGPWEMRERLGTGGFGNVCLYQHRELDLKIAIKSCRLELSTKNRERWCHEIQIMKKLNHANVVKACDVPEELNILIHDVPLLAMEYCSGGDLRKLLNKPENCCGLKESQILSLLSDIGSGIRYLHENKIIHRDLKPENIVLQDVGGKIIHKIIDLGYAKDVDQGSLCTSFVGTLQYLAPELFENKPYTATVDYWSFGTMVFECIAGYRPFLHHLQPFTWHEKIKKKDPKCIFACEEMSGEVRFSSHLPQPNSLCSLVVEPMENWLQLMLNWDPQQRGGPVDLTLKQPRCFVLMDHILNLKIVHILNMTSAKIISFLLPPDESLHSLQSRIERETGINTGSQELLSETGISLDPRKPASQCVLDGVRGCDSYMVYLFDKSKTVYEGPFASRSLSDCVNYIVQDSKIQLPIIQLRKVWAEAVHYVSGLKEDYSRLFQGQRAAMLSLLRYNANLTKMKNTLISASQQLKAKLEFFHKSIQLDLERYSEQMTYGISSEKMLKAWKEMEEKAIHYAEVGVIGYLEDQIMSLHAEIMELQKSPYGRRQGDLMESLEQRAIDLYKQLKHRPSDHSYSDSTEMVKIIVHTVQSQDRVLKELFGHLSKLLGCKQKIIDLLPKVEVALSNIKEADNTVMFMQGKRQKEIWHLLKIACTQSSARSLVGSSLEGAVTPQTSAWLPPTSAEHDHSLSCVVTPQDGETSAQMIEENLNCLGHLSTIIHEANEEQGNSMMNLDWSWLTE

[3] = Antiinflammatory activity in human synovial fibroblasts assessed as inhibition of IL-1-beta-stimulated IL8 production treated 1 hr before IL1-beta challenge measured after 18 hrs by ELISA; type: functional
Summary of the method: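 Rheumatoid arthritis patient synovial fibroblasts seeded at 1.5 × 10^4 cells/well in DMEM + 15% FBS and left to attach overnight. Medium then changed to DMEM + 1% FBS. Cells pretreated 1 h with increasing compound concentrations (0.2% Me2SO final), then stimulated 18 h with 1 ng/mL IL-1β. Secreted IL-8 measured by ELISA against standard curves (4-parameter logistic). Cytotoxicity checked by Alamar Blue.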

[4] = target: T3, Serine/threonine-protein kinase TBK1 (Homo sapiens) (UniProt Q9UHD2); test: Inhibition of TBK1
T3 sequence (whole entry): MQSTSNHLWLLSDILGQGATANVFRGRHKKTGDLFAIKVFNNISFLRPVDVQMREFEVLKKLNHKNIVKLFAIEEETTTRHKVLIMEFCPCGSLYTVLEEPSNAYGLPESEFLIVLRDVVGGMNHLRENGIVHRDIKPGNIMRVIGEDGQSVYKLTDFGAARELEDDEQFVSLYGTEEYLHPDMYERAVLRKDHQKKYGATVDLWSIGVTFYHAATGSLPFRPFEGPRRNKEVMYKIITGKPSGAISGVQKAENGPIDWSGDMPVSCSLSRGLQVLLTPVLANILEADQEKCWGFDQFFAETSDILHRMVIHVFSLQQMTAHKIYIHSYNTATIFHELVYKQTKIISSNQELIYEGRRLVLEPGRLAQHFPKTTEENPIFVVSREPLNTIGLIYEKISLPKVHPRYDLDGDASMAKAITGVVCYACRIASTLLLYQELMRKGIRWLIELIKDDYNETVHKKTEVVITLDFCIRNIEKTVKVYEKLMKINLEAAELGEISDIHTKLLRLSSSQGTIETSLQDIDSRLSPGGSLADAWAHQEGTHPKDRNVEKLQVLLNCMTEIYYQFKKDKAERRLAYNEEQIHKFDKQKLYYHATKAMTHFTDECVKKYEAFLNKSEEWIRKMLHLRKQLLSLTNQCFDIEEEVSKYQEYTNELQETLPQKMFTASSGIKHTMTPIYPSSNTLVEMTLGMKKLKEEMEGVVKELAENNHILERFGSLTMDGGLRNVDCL

[5] = target: T4, Inhibitor of nuclear factor kappa-B kinase subunit beta (Homo sapiens, UniProt O14920); test: Inhibition of human recombinant IKK2-mediated transfer of [gamma33P]ATP to biotinylated IkappaBalpha after 30 mins by scintillation counting
T4 sequence (O14920 whole entry): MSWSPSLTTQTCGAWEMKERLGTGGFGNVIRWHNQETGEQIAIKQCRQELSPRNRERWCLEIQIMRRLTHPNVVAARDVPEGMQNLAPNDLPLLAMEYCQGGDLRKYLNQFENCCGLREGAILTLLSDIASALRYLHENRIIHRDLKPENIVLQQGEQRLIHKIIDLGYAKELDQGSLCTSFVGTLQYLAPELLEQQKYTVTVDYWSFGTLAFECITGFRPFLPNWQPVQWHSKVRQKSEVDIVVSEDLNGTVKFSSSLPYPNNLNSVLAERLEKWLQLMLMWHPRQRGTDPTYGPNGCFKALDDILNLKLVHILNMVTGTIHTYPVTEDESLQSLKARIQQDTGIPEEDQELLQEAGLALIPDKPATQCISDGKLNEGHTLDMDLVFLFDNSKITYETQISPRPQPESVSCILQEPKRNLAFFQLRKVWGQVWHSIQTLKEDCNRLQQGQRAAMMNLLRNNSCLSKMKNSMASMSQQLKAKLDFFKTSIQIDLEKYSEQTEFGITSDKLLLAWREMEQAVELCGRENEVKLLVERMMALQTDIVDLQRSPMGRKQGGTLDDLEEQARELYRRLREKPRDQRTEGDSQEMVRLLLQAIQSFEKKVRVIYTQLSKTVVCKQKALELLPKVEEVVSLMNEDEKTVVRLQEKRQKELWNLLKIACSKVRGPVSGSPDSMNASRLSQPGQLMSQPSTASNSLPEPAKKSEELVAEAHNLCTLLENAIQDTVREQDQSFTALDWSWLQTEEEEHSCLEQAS
Summary of the method: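 Recombinant human IKK-2 enzyme (46 nM/rxn, 200 ng/rxn). Substrate 5 µM biotinylated IκBα peptide (residues spanning Ser32/Ser36) with 1 µM ATP plus 0.1 µCi [γ-33P]ATP. Buffer 25 mM Hepes pH 7.6 with 1 mM DTT, 2 mM MgCl2, 2 mM MnCl2, 10 mM NaF. Incubated 30 min at 25 °C, stopped with AG1X8 resin in formate buffer pH 3. Supernatant ³³P read by scintillation counting.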

## CN1CCN(c2cc(C(=O)Nc3ccc4c(c3)-c3c(c(C(N)=O)nn3-c3ccc(F)cc3)CC4)c(Cl)cn2)CC1
[1]
  inhibition: inactive
[2]
  IC50: 14000 nM
[3]
  IC50: 940 nM
[4]
  inhibition: inactive
[5]
  IC50: 25 nM
